Source: PubChem BioAssay
Active and inactive are the calls of the source.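 How the source made its calls, unless noted: active means viability loss from added drug above about 55%, and viability with drug at most 40%, in both replicates (limit read from the data, passing the limit was not always enough); inconclusive means both conditions met in only one replicate; inactive means neither replicate meets both conditions.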

How the values were obtained:
[1] = SK-BR-3 cell growth inhibitors, pilot screen, 24 h, human (AID 572;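 active means viability at or below 10% of carrier control in both of two separate runs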;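 further: compound exposure lasted between 18 and 24 h rather than exactly 24 h; 100% = carrier-treated control wells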); conditions: SK-BR-3 viability, CellTiter-Glo luminescence, at 10 µM, stronger effect = lower value
[2] = HUVEC growth inhibition – cell-based, human, primary screen (AID 575;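 active means viability at or below 30% in both replicate assays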;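 further: 100% = median of untreated cell wells with 0.1% DMSO on each plate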); conditions: HUVEC proliferation, CellTiter-Glo luminescence, 72 h; at 10 µM; stronger effect = lower value
Procedure, shortened: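 Assay system: primary human umbilical vein endothelial cells / Buffer or medium: endothelial basal medium with 2% FBS plus growth supplements / Compound dosing: one dose, 10 µM final, 0.1% DMSO / Timing: 72 h treatment at 37 °C / Signal: CTG luminescence / Benchmarks: 32 DMSO-only cell-control wells (high), 32 MePR drug-control wells (low) per plate / Plate: collagen-coated 384-well format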

[3] = growth inhibitors of H69AR lung tumor, primary screen, human, duplicate replicates (AID 580;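 active means viability at or under a set limit in both replicates, limit being median viability minus 3 SD, cut at about 48% in these data, passing the limit was not always enough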;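 further: 100% = mean luminescence of untreated wells and 0% = no signal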); conditions: H69AR lung tumor cells viability, ATP luminescence, 72 h; at 10 µM; stronger effect = lower value
[4] = reversal of MRP1-mediated doxorubicin resistance, pilot screen, H69AR cells, doxorubicin co-treatment (AID 601); conditions: CellTiter-Glo, 72 h, at 10 µM; for differential viability (reversal): stronger effect = higher value
[5] = 384-well plate pilot, post-Golgi transport modulator project, inhibition of yeast transport mutant growth (AID 636; in the data active means inhibition above about 31%); conditions: absorbance 615 nm, about 18 h, stronger effect = higher value
[6] = growth suppression of yeast trafficking mutant, preliminary HTS, modulators of trafficking downstream of Golgi apparatus project, 1536-format plate, OD 615 nm (AID 637; in the data active means inhibition above about 30%); conditions: yeast transport mutant growth, absorbance 615 nm, 18 h; stronger effect = higher value
[7] = H69AR cells + 2 uM doxorubicin, measured here: viability with 2 uM doxorubicin, stronger effect = lower value
[8] = H69AR cells, compound alone cytotoxicity

Row | SMILES | viability [1] | viability [2] | viability [3] | differential viability (reversal) ([4]; H69AR cells + 2 uM doxorubicin) | viability [4, 7] [%] | viability [4, 8] [%] | inhibition [5] | inhibition [6]
1 | Cc1cc(C)nc(NC2=NCC(=O)N2c2ccc(Cl)cc2)n1 | 99% (inactive) | 117% (inactive) | 97.1% (inactive) | 1.69% (inactive) | 95.4 | 97.1 | -7.03% (inactive) | 0.55% (inactive)
2 | COc1ccc(N2C(=O)C(Cl)=C(N3CCCC3)C2=O)cc1 | 97% (inactive) | 86.1% (inactive) | 94.7% (inactive) | 9.9% (inactive) | 84.8 | 94.7 | -6.08% (inactive) | -6.18% (inactive)
3 | CC(=O)OCC(=O)[C@H]1CC[C@H]2[C@@H]3CC=C4C[C@@H](O)CC[C@]4(C)[C@H]3CC[C@]12C | 87% (inactive) | 44.3% (inactive) | 96.8% (inactive) | 4.54% (inactive) | 92.3 | 96.8 | -0.65% (inactive) | 44.5% (active)
4 | O=C(C1CCCCC1)N1CC(=O)N2CCc3ccccc3C2C1 (stereo not drawn) | 104% (inactive) | 107% (inactive) | 96.7% (inactive) | -3.46% (inactive) | 100 | 96.7 | -0.91% (inactive) | -0.83% (inactive)
5 | CCOC(=O)C1/C(=N\O)CC(C)(O)C(C(=O)OCC)C1c1ccc(N(C)C)cc1 (stereo not drawn) | 72% (inactive) | 96.9% (inactive) | 87.5% (inactive) | -13.3% (inactive) | 101 | 87.5 | 1.64% (inactive) | 5.48% (inactive)
6 | COc1ccccc1CNC(=O)C(C)NS(=O)(=O)c1ccccc1 (stereo not drawn) | 113% (inactive) | 106% (inactive) | 87.1% (inactive) | -11% (inactive) | 98.1 | 87.1 | -7.4% (inactive) | -0.73% (inactive)
7 | CCOC(=O)C1(CC)NC(c2cccc(F)c2)C2C(=O)N(CC)C(=O)C21 (stereo not drawn) | 104% (inactive) | 96.1% (inactive) | 97.6% (inactive) | 5.01% (inactive) | 92.6 | 97.6 | -3.29% (inactive) | 3.06% (inactive)
8 | O=C(NCCCN1CCCC1=O)c1cccnc1 | 135% (inactive) | 113% (inactive) | 89.2% (inactive) | 0.48% (inactive) | 88.7 | 89.2 | -4.25% (inactive) | 3.09% (inactive)
9 | Cc1cccc(C(=O)N(C)c2nnc(-c3ccncc3)s2)c1 | 98% (inactive) | 92.5% (inactive) | 85.8% (inactive) | -3.53% (inactive) | 89.4 | 85.8 | -0.41% (inactive) | 24.7% (inactive)
10 | CN1CCN(C2=Nc3ccccc3Oc3ccc(Cl)cc32)CC1 | 80% (inactive) | 59.7% (inactive) | 73.6% (inactive) | 48.3% (inactive) | 25.3 | 73.6 | -3.38% (inactive) | -1.83% (inactive)
11 | Cc1cn(C2CC3OCC3O2)c(=O)[nH]c1=O (stereo not drawn) | 101% (inactive) | 110% (inactive) | 94.2% (inactive) | -4.39% (inactive) | 98.5 | 94.2 | -7.12% (inactive) | -16.2% (inactive)
